These results are taken from ChEMBL document CHEMBL3525937, “Drug efflux transporter multidrug resistance-associated protein 5 affects sensitivity of pancreatic cancer cell lines to the nucleoside anticancer drug 5-fluorouracil” (Drug Metab Dispos, 2011).

Data set [1] can be described thus: Cytotoxicity against human 5-FU-resistant Patu-T cells by crystal violet staining. The format is functional, cell-based. The following applies: PaTu 8988t. The method, boiled down:
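Patu-8988T subclones were selected with rising 5-FU over 6 months, then kept drug-free at least 1 week. Cells were plated at 5000–10,000/well, left 24 h, then drug-exposed. They were fixed in 4% paraformaldehyde, stained with 0.5% crystal violet in methanol, lysed in 1% SDS, and read at OD 570 nm against untreated cells (100%). At least five concentrations were tested in triplicate, and IC50 was obtained by sigmoidal nonlinear regression.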

A further data set has as its system PaTu 8988t. The data set can be described thus: Induction of thymidylate synthase expression in human Patu-T cells after 6 months by RT-PCR analysis relative to control. The format is functional, cell-based. The method, boiled down: (§1)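 Patu-8988T cells were cultured 6 months with increasing 5-FU, then kept at least 1 week drug-free. Transcripts were quantified by real-time RT-PCR on 20 ng cDNA with a Tris/KCl/MgCl2 platinum Taq master mix and ROX reference. Expression is reported relative to untreated parental Patu-T cells.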

Data set [2] can be described thus: Induction of BCRP expression in human Patu-T cells after 6 months by RT-PCR analysis relative to control. The format is ADME, cell-based. To be noted: patu 8988t, 4383 h. The method, boiled down: as §1
The subject of data set [3] is MRP5. In words: Induction of MRP5 expression in human MRP5 vector transfected Colo-357 cells by RT-PCR analysis relative to control. The format is cell-based, COLO357. To be noted: Colo-357 cells transfected with human MRP5 vector, read-out: FC. The method, boiled down: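 Colo-357 cells were transfected with pcDNA3.1/hygro-MRP5 or empty vector, split after 48 h and selected in hygromycin B. MRP5 mRNA was measured by quantitative real-time RT-PCR (20 ng cDNA) relative to the vector-only clone.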

The nature of data set [4]: Cytotoxicity against human Colo-357 cells assessed as cell killing at 1 uM after 48 hrs using propidium iodide staining by cytofluorometric analysis. In kind it is functional, COLO357. The method, boiled down: (§2)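 Colo-357 cells stably transfected with pcDNA3.1/hygro-MRP5 or empty vector were cultured with 5-FU (1–33 M) for 48 h. Cells were harvested, stained with 2 g/ml propidium iodide in PBS for 5 min at 4°C in the dark, and PI uptake was read by flow cytometry (10,000 cells, debris gated out). Values are the percentage of dead cells from three assays in triplicate.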

Data set [5] can be described thus: Cytotoxicity against human Colo-357 cells assessed as cell killing at 3 uM after 48 hrs using propidium iodide staining by cytofluorometric analysis. In kind it is functional, COLO357. The essentials: as §2
A short description of data set [6]: Cytotoxicity against human Colo-357 cells assessed as cell killing at 10 uM after 48 hrs using propidium iodide staining by cytofluorometric analysis. In kind it is functional, COLO357. The essentials:
as §2

Data set [7] is described as follows: Cytotoxicity against human Colo-357 cells assessed as cell killing at 33 uM after 48 hrs using propidium iodide staining by cytofluorometric analysis. The format is functional, COLO357. The method, boiled down: as §2
The nature of data set [8]: Cytotoxicity against human Colo-357 cells expressing MRP5 assessed as cell killing at 1 uM after 48 hrs using propidium iodide staining by cytofluorometric analysis. The format is functional, COLO357. The essentials: as §2
Data set [9] is described as follows: Cytotoxicity against human Colo-357 cells expressing MRP5 assessed as cell killing at 3 uM after 48 hrs using propidium iodide staining by cytofluorometric analysis. In kind it is functional, COLO357. The essentials:
as §2

A short description of data set [10]: Cytotoxicity against human Colo-357 cells expressing MRP5 assessed as cell killing at 10 uM after 48 hrs using propidium iodide staining by cytofluorometric analysis. In kind it is functional, COLO357. The essentials:
as §2

Data set [11] is described as follows: Cytotoxicity against human Colo-357 cells expressing MRP5 assessed as cell killing at 33 uM after 48 hrs using propidium iodide staining by cytofluorometric analysis. In kind it is functional, COLO357. The essentials:
as §2

The subject of a further data set is COLO357. The data set can be described thus: Cytotoxicity against human Colo-357 cells expressing MRP5 assessed as cell killing after 48 hrs using propidium iodide staining by cytofluorometric analysis. In kind it is functional, cell-based. The method, boiled down:
as §2

Data set [12] has as its target T1, ATP-binding cassette sub-family C member 5 (Homo sapiens, UniProt O15440). The data set can be described thus: Activity at MRP5 in human Colo-357 cells assessed as decrease of drug accumulation after 2 hrs relative to wild type cells. In kind it is ADME, cell-based. Further details: scale not given: the % may be the effect or the level left. The following applies: colo357, 2 h. The essentials:
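Stably transfected Colo-357 (pcDNA3.1/hygro-MRP5 vs empty vector, hygromycin B selected), subconfluent, seeded in triplicate, grown overnight, then incubated at 37°C with 7.6 M [14C]5-FU (0.4 Ci/ml, 52 mCi/mmol) for timed intervals. Washed with ice-cold PBS, lysed in 0.2% SDS, scintillation counted, normalised to protein.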

For data set [13], the target named is T1, ATP-binding cassette sub-family C member 5. The data set can be described thus: Activity at MRP5 in human Colo-357 cells assessed as increase of drug efflux after 60 mins relative to wild type cells. To be noted: colo357, 1 h. The format is ADME, cell-based. The method, boiled down:
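Transfected Colo-357 cells seeded in triplicate were preloaded 2 h with [14C]5-FU in energy-depletion medium (glucose-free, pyruvate-free, sodium azide). After two washes, medium was switched to ordinary drug-free growth medium, and medium radioactivity was sampled at time points over 60 min. Results are expressed as released radioactivity relative to radioactivity accumulated during loading.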

Data set [14] is described as follows: Cytotoxicity against human MRP5 knockdown Patu-02 cells assessed as increase of cell death at 3.3 uM after 48 hrs using propidium iodide staining by cytofluorometric analysis. In kind it is functional. The method, boiled down:
(§3)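 Patu-02 cells stably transfected with an MRP5 siRNA expression vector or empty vector (hygromycin B selected, single-cell cloned, RT-PCR screened) were exposed to 5-FU (3.3–100 M) for 48 h. Cell death was measured as PI uptake (2 g/ml, 5 min, 4°C, dark) by flow cytometry on 10,000 gated cells. Three assays were run in triplicate.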

Data set [15] is described as follows: Cytotoxicity against human MRP5 knockdown Patu-02 cells assessed as increase of cell death at 10 uM after 48 hrs using propidium iodide staining by cytofluorometric analysis. The format is functional. The method, boiled down: as §3
Data set [16] is described as follows: Cytotoxicity against human MRP5 knockdown Patu-02 cells assessed as increase of cell death at 33 uM after 48 hrs using propidium iodide staining by cytofluorometric analysis. The format is functional. The method, boiled down:
as §3

A short description of data set [17]: Cytotoxicity against human MRP5 knockdown Patu-02 cells assessed as increase of cell death at 100 uM after 48 hrs using propidium iodide staining by cytofluorometric analysis. The format is functional. The essentials:
as §3

The nature of data set [18]: Cytotoxicity against human Patu-02 cells assessed as increase of cell death at 3.3 uM after 48 hrs using propidium iodide staining by cytofluorometric analysis. The format is functional. The essentials: as §3
Data set [19] is described as follows: Cytotoxicity against human Patu-02 cells assessed as increase of cell death at 10 uM after 48 hrs using propidium iodide staining by cytofluorometric analysis. In kind it is functional. The essentials: as §3
Data set [20] in a line: Cytotoxicity against human Patu-02 cells assessed as increase of cell death at 33 uM after 48 hrs using propidium iodide staining by cytofluorometric analysis. In kind it is functional. The method, boiled down: as §3
Data set [21] is described as follows: Cytotoxicity against human Patu-02 cells assessed as increase of cell death at 100 uM after 48 hrs using propidium iodide staining by cytofluorometric analysis. In kind it is functional. The essentials:
as §3

Data set [22] can be described thus: Cytotoxicity against human T3M4 cells by crystal violet staining. In kind it is functional, cell-based. The method, boiled down: (§4)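 Cells plated at 5000–10,000 per well and left 24 h, then exposed to drug in medium for the set time at 37°C, 5% CO2. Washed with PBS, fixed 15 min in 4% paraformaldehyde and stained 5 min with 0.5% crystal violet in methanol. Lysed in 1% SDS, OD read at 570 nm with untreated cells as 100%. IC50 fitted by nonlinear sigmoidal regression over at least five concentrations, each in triplicate; three independent experiments.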

The nature of data set [23]: Cytotoxicity against human Colo-357 cells by crystal violet staining. The format is functional, cell-based. The following applies: COLO357. The essentials:
as §4

Data set [24] in a line: Cytotoxicity against human Patu-T cells by crystal violet staining. In kind it is functional, cell-based. The following applies: PaTu 8988t. The essentials: as §4
The nature of data set [25]: Cytotoxicity against human Patu-S cells by crystal violet staining. The format is functional, cell-based. The method, boiled down: as §4
A short description of data set [26]: Cytotoxicity against human Aspc-1 cells by crystal violet staining. The format is functional, cell-based. The following applies: ASPC1. The essentials: as §4
The nature of data set [27]: Cytotoxicity against human PANC1 cells by crystal violet staining. In kind it is functional, cell-based. The following applies: PANC-1. The method, boiled down:
as §4

Data set [28] can be described thus: Cytotoxicity against human Patu-02 cells by crystal violet staining. In kind it is functional, cell-based. The essentials:
as §4

A further data set has as its system DAN-G. The data set can be described thus: Cytotoxicity against human DAN-G cells by crystal violet staining. The format is functional, cell-based. The essentials:
as §4

The next data set deals with MRP4. The data set can be described thus: Induction of MRP4 expression in human Patu-T cells after 6 months by RT-PCR analysis relative to control. To be noted: read-out: FC. The format is cell-based, PaTu 8988t. The method, boiled down: as §1
Data set [29] has as its system MRP5. The data set can be described thus: Induction of MRP5 expression in human Patu-T cells after 6 months by RT-PCR analysis relative to control. In kind it is cell-based, PaTu 8988t. The following applies: read-out: FC. The essentials: as §1

Active and inactive are the calls of the source. The calls are words filed in the database; no cut-off is given here.

T1 sequence (O15440 whole entry): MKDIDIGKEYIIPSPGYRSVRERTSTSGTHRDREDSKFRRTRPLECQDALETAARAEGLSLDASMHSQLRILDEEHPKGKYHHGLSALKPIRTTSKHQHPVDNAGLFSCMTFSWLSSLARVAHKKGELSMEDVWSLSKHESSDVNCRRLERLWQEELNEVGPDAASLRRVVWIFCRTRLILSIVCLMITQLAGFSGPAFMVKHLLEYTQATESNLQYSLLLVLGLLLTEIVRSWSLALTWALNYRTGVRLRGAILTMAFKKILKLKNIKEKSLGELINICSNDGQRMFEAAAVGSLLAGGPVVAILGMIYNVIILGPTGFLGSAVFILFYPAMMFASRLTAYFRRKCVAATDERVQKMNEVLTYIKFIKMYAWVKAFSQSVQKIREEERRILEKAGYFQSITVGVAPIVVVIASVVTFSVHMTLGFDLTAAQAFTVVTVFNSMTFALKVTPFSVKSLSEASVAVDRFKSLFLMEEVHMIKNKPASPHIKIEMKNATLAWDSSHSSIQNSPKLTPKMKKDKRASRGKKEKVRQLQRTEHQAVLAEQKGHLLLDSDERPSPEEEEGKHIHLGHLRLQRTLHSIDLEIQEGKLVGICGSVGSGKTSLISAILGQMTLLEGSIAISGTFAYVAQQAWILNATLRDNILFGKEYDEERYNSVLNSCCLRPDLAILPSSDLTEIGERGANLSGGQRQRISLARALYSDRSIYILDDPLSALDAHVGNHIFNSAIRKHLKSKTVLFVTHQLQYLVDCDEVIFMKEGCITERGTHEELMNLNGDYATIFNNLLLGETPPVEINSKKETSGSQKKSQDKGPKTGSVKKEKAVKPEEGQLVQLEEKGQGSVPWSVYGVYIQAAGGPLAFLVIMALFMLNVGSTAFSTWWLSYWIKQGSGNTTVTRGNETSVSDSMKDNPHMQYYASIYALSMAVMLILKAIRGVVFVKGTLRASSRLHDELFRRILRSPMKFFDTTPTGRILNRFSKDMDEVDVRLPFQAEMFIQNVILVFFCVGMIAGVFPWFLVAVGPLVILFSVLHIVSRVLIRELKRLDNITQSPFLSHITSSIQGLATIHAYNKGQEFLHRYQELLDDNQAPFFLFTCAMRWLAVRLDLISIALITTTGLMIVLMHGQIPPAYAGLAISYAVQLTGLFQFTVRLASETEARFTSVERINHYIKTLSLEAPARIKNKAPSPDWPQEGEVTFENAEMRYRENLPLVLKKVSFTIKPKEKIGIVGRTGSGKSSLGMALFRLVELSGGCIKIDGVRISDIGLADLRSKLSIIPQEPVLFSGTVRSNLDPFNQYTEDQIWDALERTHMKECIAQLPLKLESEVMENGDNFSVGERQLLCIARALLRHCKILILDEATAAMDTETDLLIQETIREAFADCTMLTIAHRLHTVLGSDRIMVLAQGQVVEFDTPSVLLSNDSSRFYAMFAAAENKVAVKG

What is called IC50 is the point on the concentration scale where inhibition reaches its midpoint. Regarding `O=c1[nH]cc(F)c(=O)[nH]1` [FLUOROURACIL], the IC50 is 33200 nM in data set [1]; 330 nM in [22]; 2050 nM in data set [23]; 2080 nM in data set [24]; 2930 nM in data set [25]; 2970 nM in [26]. For the same compound, the IC50 in data set [27] was 3940 nM; in data set [28] it was 3950 nM; in the data set with DAN-G, 4380 nM. The outcome with PaTu 8988t and in the data set with COLO357 was inactive. The Activity result was “Not Active” in [2]; 26.4% in data set [4]; 45.4% in data set [5]; 54.6% in [6]; 53% in [7]; 16.4% in data set [8]. In addition, the Activity in [9] is reported as 31.2%; in data set [10] it was 39.1%; in data set [11], 44.9%; in data set [12], 59.2%; in data set [14] it was 36%; in data set [15], 53%. The Activity in data set [16] was determined as 80%; in data set [17], 94%; in data set [18], 10%; in data set [19], 27%; in data set [20], 63%; in data set [21] it was 66%. Further, the fold induction in the data set on MRP5 [3] is 4.3. Moreover, the “fold change (FC)” value in [13] turned out to be 2.1. Moreover, the fold induction at 4383 h with MRP4 was determined as 2.5; with MRP5 [29], 2.4.

For `Nc1ccn([C@@H]2O[C@H](CO)[C@@H](O)C2(F)F)c(=O)n1` [GEMCITABINE], the 50% inhibitory concentration (IC50) in data set [22] stood at 1.5 nM; in [23], 0.36 nM; in [24] it was 2.8 nM; in data set [25], 3.2 nM; in data set [26], 4 nM; in data set [27], 1 nM. Besides, the IC50 (in data set [28]; in the data set on DAN-G) was 3.4 nM throughout.

As for `Sc1ncnc2nc[nH]c12` [MERCAPTOPURINE ANHYDROUS], the IC50 in data set [22] came to 2630 nM; in [23] it was 6120 nM; in data set [24] it was 4090 nM; in data set [25], 11100 nM; in [26], 2450 nM; in data set [27], 6390 nM. For the same compound, the IC50 in data set [28] is 9690 nM; in the data set with DAN-G, 4060 nM.

`Nc1nc2[nH]cnc2c(=S)[nH]1` [THIOGUANINE]: the IC50 in data set [22] amounted to 1280 nM; in data set [23] it was 2090 nM; in data set [24] it was 3430 nM; in data set [25], 2210 nM; in data set [26], 2800 nM; in data set [27], 8310 nM. The IC50 came out at 2260 nM in data set [28] and 4320 nM with DAN-G.
